The results in this text go back to ChEMBL document CHEMBL5357047, “The development of thymol-isatin hybrids as broad-spectrum antibacterial agents with potent anti-MRSA activity” (RSC Med Chem, 2024).

Type in all cases: functional
Settings in all cases: read-out: IZ

Experiment [1] has as its system Staphylococcus aureus. In words: Antibacterial activity against Staphylococcus aureus MTCC 740 assessed as inhibition of bacterial growth at 50 uM measured after 48 hrs by agar well diffusion method.
Experiment [2] deals with Staphylococcus aureus. In words: Antibacterial activity against clinically isolated Staphylococcus aureus RBRJ010 assessed as inhibition of bacterial growth at 50 uM measured after 48 hrs by agar well diffusion method. In general terms: In agar diffusion tests the substance spreads into inoculated agar from a disc or well.
The test system of experiment [3] is Staphylococcus epidermidis. In words: Antibacterial activity against Staphylococcus epidermidis MTCC 435 assessed as inhibition of bacterial growth at 50 uM measured after 48 hrs by agar well diffusion method.
The subject of experiment [4] is Staphylococcus aureus. Kind of experiment: Antibacterial activity against clinically isolated Methicillin-resistant Staphylococcus aureus assessed as inhibition of bacterial growth at 50 uM measured after 48 hrs by agar well diffusion method.
Experiment [5] has as its system Staphylococcus aureus. Kind of experiment: Antibacterial activity against Methicillin-resistant Staphylococcus aureus ATCC 33591 assessed as inhibition of bacterial growth at 50 uM measured after 48 hrs by agar well diffusion method. The method, boiled down: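 Agar well diffusion on Mueller Hinton agar seeded with bacteria at 0.5 McFarland. […] Incubated 48 h at 37 °C aerobically; zone of inhibition diameter (mm) measured. Triplicate.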

Experiment [6] has as its system Enterococcus faecalis. In words: Antibacterial activity against Enterococcus faecalis MTCC 439 assessed as inhibition of bacterial growth at 50 uM measured after 48 hrs by agar well diffusion method.
Experiment [7] relates to Enterococcus faecalis. Kind of experiment: Antibacterial activity against clinically isolated Enterococcus faecalis RBRJ015 assessed as inhibition of bacterial growth at 50 uM measured after 48 hrs by agar well diffusion method.
The subject of experiment [8] is Klebsiella pneumoniae. In words: Antibacterial activity against Klebsiella pneumoniae MTCC 109 assessed as inhibition of bacterial growth at 50 uM measured after 48 hrs by agar well diffusion method.
The subject of experiment [9] is Klebsiella pneumoniae. Kind of experiment: Antibacterial activity against clinically isolated Klebsiella pneumoniae RBRJ019 assessed as inhibition of bacterial growth at 50 uM measured after 48 hrs by agar well diffusion method.
Experiment [10] concerns Klebsiella pneumoniae. Kind of experiment: Antibacterial activity against clinically isolated Klebsiella pneumoniae RBRJ024 assessed as inhibition of bacterial growth at 50 uM measured after 48 hrs by agar well diffusion method.
Experiment [11] has as its system Escherichia coli. Kind of experiment: Antibacterial activity against Escherichia coli MTCC 119 assessed as inhibition of bacterial growth at 50 uM measured after 48 hrs by agar well diffusion method.
In experiment [12] the test system is Escherichia coli. In words: Antibacterial activity against clinically isolated Escherichia coli RBRJ005 assessed as inhibition of bacterial growth at 50 uM measured after 48 hrs by agar well diffusion method.
For experiment [13], the system named is Escherichia coli. In words: Antibacterial activity against clinically isolated Escherichia coli RBRJ013 assessed as inhibition of bacterial growth at 50 uM measured after 48 hrs by agar well diffusion method.
In experiment [14] the test system is Enterobacter cloacae. Kind of experiment: Antibacterial activity against clinically isolated Enterobacter cloacae RBRJ017 assessed as inhibition of bacterial growth at 50 uM measured after 48 hrs by agar well diffusion method.
Experiment [15] deals with Acinetobacter baumannii. Kind of experiment: Antibacterial activity against clinically isolated Acinetobacter baumannii RBRJ027 assessed as inhibition of bacterial growth at 50 uM measured after 48 hrs by agar well diffusion method.
Experiment [16] concerns Pseudomonas aeruginosa. Kind of experiment: Antibacterial activity against Pseudomonas aeruginosa MTCC 424 assessed as inhibition of bacterial growth at 50 uM measured after 48 hrs by agar well diffusion method.

Take `Cc1ccc(C(C)C)c(OCc2cn(CCCCN3C(=O)C(=O)c4cc(Cl)ccc43)nn2)c1`: the zone of inhibition at 50 µM in [1] is 18.4 mm; in [2], 12.6 mm; in experiment [3], 14.3 mm; in experiment [4] it was 14.2 mm; in experiment [5] it was 13.6 mm; in experiment [6], 11.2 mm. Besides, the zone of inhibition at 50 µM in experiment [7] came to 13.4 mm; in experiment [8] it was 13.2 mm; in experiment [9], 12.3 mm; in [10], 10.3 mm; in [11], 10.3 mm; in experiment [12], 12.3 mm. The zone of inhibition at 50 µM in experiment [13] is 11.4 mm; in experiment [14], 11.5 mm; in experiment [15], 11.1 mm; in experiment [16], 12.4 mm.

For `Cc1ccc(C(C)C)c(OCc2cn(CCCCN3C(=O)C(=O)c4cc(C)ccc43)nn2)c1`, the zone of inhibition at 50 µM in experiment [1] was found to be 19.5 mm; in experiment [2] it was 14.6 mm; in experiment [3], 11.4 mm; in experiment [4], 15.8 mm; in experiment [5] it was 14.2 mm; in experiment [6], 12.4 mm. Moreover, the zone of inhibition at 50 µM was 15.3 mm in experiment [7]; 15.4 mm in experiment [8]; 13.2 mm in experiment [9]; 12.2 mm in [10]; 15.5 mm in experiment [11]; 13.1 mm in experiment [12]. Further, the zone of inhibition at 50 µM in experiment [13] was determined as 11.4 mm; in [14], 11.6 mm; in experiment [15] it was 10.4 mm; in experiment [16] it was 12.9 mm.

For `Cc1ccc(C(C)C)c(OCc2cn(CCN3C(=O)C(=O)c4cc(I)ccc43)nn2)c1`, the zone of inhibition at 50 µM in [1] worked out at 15.2 mm; in experiment [2] it was 14.1 mm; in experiment [3], 13.4 mm; in experiment [4] it was 13.2 mm; in experiment [5] it was 13.1 mm; in experiment [6], 12.2 mm. The zone of inhibition at 50 µM in experiment [7] is 12.9 mm; in [8], 12.7 mm; in [9], 11.6 mm; in [10], 12.2 mm; in experiment [11] it was 11.3 mm; in experiment [12], 10.3 mm. Moreover, the zone of inhibition at 50 µM came out at 11.3 mm in experiment [13], 13.1 mm in experiment [14], 12.1 mm in experiment [15] and 10.4 mm in experiment [16].

In the case of `Cc1ccc(C(C)C)c(OCc2cn(CCCCN3C(=O)C(=O)c4cc(F)ccc43)nn2)c1`, the zone of inhibition at 50 µM is 19.2 mm in [1]; 12.2 mm in experiment [2]; 15.1 mm in experiment [3]; 16.2 mm in [4]; 16.4 mm in experiment [5]; 10 mm in experiment [6]. For the same compound, the zone of inhibition at 50 µM in experiment [7] came out at 14.6 mm; in experiment [8] it was 14.4 mm; in experiment [9], 13.2 mm; in experiment [10], 11.3 mm; in [11], 11.2 mm; in [12] it was 12.2 mm. For the same compound, the zone of inhibition at 50 µM turned out to be 11.1 mm in experiment [13], 12.5 mm in [14], 11.8 mm in [15] and 12.2 mm in [16].

Consider `Cc1ccc(C(C)C)c(OCc2cn(CCN3C(=O)C(=O)c4cc(Cl)ccc43)nn2)c1`, for which the zone of inhibition at 50 µM worked out at 19.3 mm in [1]; 19.6 mm in experiment [2]; 16.2 mm in experiment [3]; 14.3 mm in experiment [4]; 14.6 mm in experiment [5]; 11.2 mm in experiment [6]. Moreover, the zone of inhibition at 50 µM stood at 15.2 mm in experiment [7]; 15.1 mm in [8]; 15.2 mm in experiment [9]; 13.6 mm in experiment [10]; 13.6 mm in experiment [11]; 13.2 mm in experiment [12]. The zone of inhibition at 50 µM in [13] was determined as 13.1 mm; in experiment [14], 14.2 mm; in experiment [15] it was 12 mm; in experiment [16], 14.1 mm.

As for `Cc1ccc(C(C)C)c(OCc2cn(CCCCN3C(=O)C(=O)c4cc(I)ccc43)nn2)c1`, the zone of inhibition at 50 µM in experiment [1] came to 16.9 mm; in [2], 11.9 mm; in [3], 13.5 mm; in experiment [4], 13.5 mm; in experiment [5] it was 14 mm; in experiment [6] it was 10.1 mm. For the same compound, the zone of inhibition at 50 µM was 11.2 mm in experiment [7]; 12.2 mm in [8]; 10.7 mm in experiment [9]; 10.1 mm in experiment [10]; 10.2 mm in experiment [11]; 10.4 mm in experiment [12]. Moreover, the zone of inhibition at 50 µM in experiment [13] was found to be 10.9 mm; in experiment [14], 10.2 mm; in [15], 10.1 mm; in experiment [16] it was 10.6 mm.

On to `COc1ccc2c(c1)C(=O)C(=O)N2CCCCn1cc(COc2cc(C)ccc2C(C)C)nn1`, for which the zone of inhibition at 50 µM in experiment [1] is 19 mm; in [2] it was 13.2 mm; in [3] it was 12.6 mm; in experiment [4], 15.2 mm; in experiment [5], 13.2 mm; in [6], 11.2 mm. In addition, the zone of inhibition at 50 µM in experiment [7] was 13.2 mm; in experiment [8] it was 14.7 mm; in experiment [9], 12.2 mm; in experiment [10] it was 11.3 mm; in experiment [11], 14.4 mm; in [12], 14.2 mm. For the same compound, the zone of inhibition at 50 µM in experiment [13] was 11.3 mm; in experiment [14], 10.9 mm; in experiment [15], 10.2 mm; in experiment [16], 11.3 mm.

Consider `Cc1ccc(C(C)C)c(OCc2cn(CCN3C(=O)C(=O)c4cc(Br)ccc43)nn2)c1`, for which the zone of inhibition at 50 µM in experiment [1] worked out at 16.2 mm; in experiment [2], 16.4 mm; in experiment [3] it was 15.3 mm; in experiment [4] it was 14.2 mm; in [5], 13.3 mm; in experiment [6] it was 13.6 mm. Moreover, the zone of inhibition at 50 µM amounted to 12.4 mm in experiment [7]; 13.2 mm in experiment [8]; 11.2 mm in experiment [9]; 12.3 mm in experiment [10]; 12.5 mm in [11]; 12.5 mm in [12]. Further, the zone of inhibition at 50 µM in [13] was determined as 13.2 mm; in experiment [14] it was 13.3 mm; in experiment [15] it was 12.5 mm; in experiment [16], 14 mm.
